The values below come from paper PMC10345485 (Saudi Pharmaceutical Journal : SPJ, 2023).

The assay concerns the target urease (Canavalia ensiformis, UniProt P07374). Description: Urease inhibition assay. The class given is biochemical. The note with it: IC50 (µM) ± SEM, in-vitro urease inhibition. An outline of the steps: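 Test compound and enzyme preincubated in pH 6.8 phosphate buffer for 10 min at 37 °C. Phenol and alkali reagents then added. Absorbance read at 625 nm. Percent inhibition calculated as (control absorbance − sample absorbance)/control absorbance × 100. Run in triplicate, with a standard urease inhibitor as positive control. Values given ± SEM.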

Each structure is given as a SMILES string. Values joined by “and” are separate entries in the source; they are usually repeats but may differ in a detail not shown here. Equal values may be shown once.

urease, sequence (P07374 whole entry, looked up): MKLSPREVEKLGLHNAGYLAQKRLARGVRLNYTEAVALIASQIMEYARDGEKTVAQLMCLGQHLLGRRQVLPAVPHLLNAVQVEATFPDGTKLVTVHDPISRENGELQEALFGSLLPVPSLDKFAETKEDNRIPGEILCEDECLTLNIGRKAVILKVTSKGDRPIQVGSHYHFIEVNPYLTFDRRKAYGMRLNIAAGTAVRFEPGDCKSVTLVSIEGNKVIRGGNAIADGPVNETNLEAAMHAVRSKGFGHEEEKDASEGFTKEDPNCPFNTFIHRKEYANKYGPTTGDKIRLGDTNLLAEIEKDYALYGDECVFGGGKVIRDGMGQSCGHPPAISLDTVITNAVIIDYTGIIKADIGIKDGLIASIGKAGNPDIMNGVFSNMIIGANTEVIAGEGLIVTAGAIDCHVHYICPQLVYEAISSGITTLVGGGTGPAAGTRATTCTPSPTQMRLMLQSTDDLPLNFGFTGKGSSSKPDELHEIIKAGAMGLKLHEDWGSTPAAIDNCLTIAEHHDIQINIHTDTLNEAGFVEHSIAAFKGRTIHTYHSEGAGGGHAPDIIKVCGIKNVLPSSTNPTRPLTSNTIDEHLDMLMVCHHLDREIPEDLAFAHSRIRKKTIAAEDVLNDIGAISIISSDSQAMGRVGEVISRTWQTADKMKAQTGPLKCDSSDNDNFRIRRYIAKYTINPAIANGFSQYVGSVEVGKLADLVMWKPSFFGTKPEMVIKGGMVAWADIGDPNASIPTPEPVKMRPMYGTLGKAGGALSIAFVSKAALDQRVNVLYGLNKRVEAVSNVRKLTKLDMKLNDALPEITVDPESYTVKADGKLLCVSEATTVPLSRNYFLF

Turning to `O=[N+]([O-])c1ccc(C=NN=C(Cc2ccccc2)c2ccccc2)cc1` [Compound 4, 1-(1,2-diphenylethylidene)-2-(4-nitrobenzylidene)hydrazine], the IC50 worked out at 26.11 ± 0.22 µM. As for `Oc1ccc(C=NN=C(Cc2ccccc2)c2ccccc2)cc1` [Compound 9, 1-(1,2-diphenylethylidene)-2-(4-hydroxybenzylidene)hydrazine], the IC50 was 48.3 µM and 47.9 µM. In turn, `O=[N+]([O-])c1ccc(O)c(C=NN=C(Cc2ccccc2)c2ccccc2)c1` [Compound 5, 1-(1,2-diphenylethylidene)-2-(2-hydroxy-5-nitrobenzylidene)hydrazine] showed an IC50 of 34.3 ± 0.65 µM. As to `Cc1ccc(C=NN=C(Cc2ccccc2)c2ccccc2)cc1` [Compound 8, 1-(1,2-diphenylethylidene)-2-(4-methylbenzylidene)hydrazine], the IC50 was 47.9 µM and 45.9 µM. `Clc1ccc(C=NN=C(Cc2ccccc2)c2ccccc2)cc1` [Compound 6, 1-(4-chlorobenzylidene)-2-(1,2-diphenylethylidene)hydrazine] registered an IC50 of 28.11 ± 0.22 µM. `Clc1ccc(C=NN=C(Cc2ccccc2)c2ccccc2)c(Cl)c1` [Compound 3, 1-(2,4-dichlorobenzylidene)-2-(1,2-diphenylethylidene)hydrazine]: the IC50 was found to be 22.2 ± 0.42 µM. Take `CSc1ccc(C=NN=C(Cc2ccccc2)c2ccccc2)cc1` [Compound 7, 1-(1,2-diphenylethylidene)-2-(4-(methylthio)benzylidene)hydrazine]: the IC50 is 45.9 µM and 48.3 µM.
